Only some compounds are listed: those with a hit (about 1.2% of all), similar ones and a draw of the others.
Ec RNAP inh – inhibitors of Escherichia coli RNA polymerase; E. coli RNA polymerase, fluorescence transcription assay; hit rate 0.2% among 62,000; P0A8V2; inhibition, %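 (tested at 10 µM)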; in the data active = inhibition above about 20%;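 also: 0% = enzyme without compound and 100% = no enzyme blank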
SKBR3 24h inh – SK-BR-3 proliferation inhibitors; SK-BR-3 viability, CellTiter-Glo ATP luminescence, 24 h; hits give low values; hit rate 0.47% among 41,000; viability, % at 10 µM;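 active = viability at or below the median of all test compounds minus 3 SD, in both replicates if run twice, cut at about 45% in these data; inconclusive = duplicate replicates that disagree with each other; inactive = viability above that cutoff in every replicate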;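 also: 100% = median untreated cell wells and 0% = median positive control drug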
TNAP act mid DEA – activators of human TNAP at intermediate phosphate acceptor | 64,000 tested, under 10 active | AID 813 | P05186 | purified TNAP, CDP-star luminescence, 100 mM DEA, 30 min; hits give high values; scale: 0 levamisole-inhibited, 1 vehicle-only enzyme | activation factor at 20 µM;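 active = activation factor of at least 2 at 20 µM, relative to controls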
AP complement – alternative pathway complement inhibition, orthogonal assay; Human serum alternative complement pathway, LPS-coated ELISA, C3 deposition; tested in compound mixtures; inhibition, % at 5 µM; hit rate 0.08% among 62,000; AID 1235;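 active = inhibition above 30% in each of the two pooled mixtures holding the compound, so the lower value exceeds 30%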;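 also: 0% = serum in Mg-EGTA without compound and 100% = EDTA serum blank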
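Assay system: Human serum alternative complement pathway, C3 deposition on LPS-coated wells | Incubation: 1 h serum-compound exposure at 37 °C | Doses: 5 µM per compound in ten-compound mixtures | Read-out: Percent inhibition | Technique: ELISA with HRP anti-human C3 antibody, TMB substrate, absorbance 450 nm | Replication: Two pool placements per compound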
Her2 expr inh – lowers expression of human Her2 kinase; P04626; SKBR-3 HER2 protein level, AlphaScreen, 18-24 h; hits give low values; HER2 level % of control, % at 10 µM; hit rate 0.69% among 65,000;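 active = HER2 level under 5% of the carrier-only control; inconclusive = no clear call, values can overlap the other calls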;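 also: 100% = DMSO carrier and 0% = 500 nM PU-H71 HSP90 inhibitor; lower value means stronger loss of Her2 protein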
Target sequence (P04626 whole entry, looked up): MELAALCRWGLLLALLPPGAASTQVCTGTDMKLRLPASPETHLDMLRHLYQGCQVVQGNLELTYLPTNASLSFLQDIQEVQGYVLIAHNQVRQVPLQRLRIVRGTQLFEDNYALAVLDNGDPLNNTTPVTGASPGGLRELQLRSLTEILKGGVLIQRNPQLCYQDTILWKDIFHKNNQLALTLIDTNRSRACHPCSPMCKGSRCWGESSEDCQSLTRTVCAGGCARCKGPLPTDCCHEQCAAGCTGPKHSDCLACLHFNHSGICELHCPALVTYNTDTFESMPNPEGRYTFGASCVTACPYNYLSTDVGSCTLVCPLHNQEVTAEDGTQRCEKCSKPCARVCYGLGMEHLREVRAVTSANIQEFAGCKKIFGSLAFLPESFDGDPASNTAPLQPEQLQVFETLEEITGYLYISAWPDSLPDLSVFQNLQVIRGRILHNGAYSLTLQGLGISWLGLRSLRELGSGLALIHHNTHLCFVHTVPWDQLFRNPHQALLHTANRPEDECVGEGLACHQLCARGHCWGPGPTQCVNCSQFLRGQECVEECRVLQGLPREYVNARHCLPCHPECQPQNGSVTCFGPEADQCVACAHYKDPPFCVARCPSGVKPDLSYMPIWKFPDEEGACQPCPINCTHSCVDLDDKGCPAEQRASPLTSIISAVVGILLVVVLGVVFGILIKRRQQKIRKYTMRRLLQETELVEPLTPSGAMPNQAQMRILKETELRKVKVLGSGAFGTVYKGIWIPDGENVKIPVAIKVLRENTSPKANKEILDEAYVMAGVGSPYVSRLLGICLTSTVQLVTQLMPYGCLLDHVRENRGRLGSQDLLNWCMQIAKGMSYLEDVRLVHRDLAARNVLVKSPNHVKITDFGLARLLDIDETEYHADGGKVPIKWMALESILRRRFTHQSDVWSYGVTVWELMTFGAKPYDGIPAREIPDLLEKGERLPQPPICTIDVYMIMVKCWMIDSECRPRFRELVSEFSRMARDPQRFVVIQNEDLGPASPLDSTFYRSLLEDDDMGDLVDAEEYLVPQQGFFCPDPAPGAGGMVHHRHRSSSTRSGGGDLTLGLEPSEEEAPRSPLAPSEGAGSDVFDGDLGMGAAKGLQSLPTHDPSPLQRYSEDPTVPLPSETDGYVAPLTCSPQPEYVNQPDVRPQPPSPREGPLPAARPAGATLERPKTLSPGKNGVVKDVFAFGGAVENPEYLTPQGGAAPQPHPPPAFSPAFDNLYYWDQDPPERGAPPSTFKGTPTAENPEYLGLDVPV
MMP13 inh – inhibitors of human MMP13; MMP-13 fTHP FRET cleavage, Mca fluorescence; inhibition, % at 4 µM; hit rate 0.07% among 65,000; AID 570;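 active = inhibition above the mean of compound-free control plate wells plus 3 SD, cut at about 14% in these data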;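 also: 0% = DMSO wells and 100% = wells with reference MMP-13 inhibitor after basal subtraction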
The depositor's hits bear a star.

How did O=c1[nH]c(CSc2nnc(NCCCN3CCOCC3)s2)nc2cc(Cl)ccc12 do in these assays?
Ec RNAP inh: 6; TNAP act mid DEA: 0.9; AP complement: 8; Her2 expr inh: 84; MMP13 inh: -3

Results for CNc1nc(OC)nc(N2CCOCC2)n1 ?
Ec RNAP inh: 5; SKBR3 24h inh: 100; TNAP act mid DEA: 1; AP complement: 6; Her2 expr inh: 101; MMP13 inh: -2

What do the screens show for `COc1ccc(C2=CC(c3ccc(Cl)cc3)n3cnnc3N2)cc1OC` (centres undefined)?
Ec RNAP inh: 1; SKBR3 24h inh: 40*; TNAP act mid DEA: 0.9; AP complement: -4; Her2 expr inh: 91; MMP13 inh: -11

How did c1cnc(-c2nnc3n2CCCCC3)cn1 do in these assays?
Ec RNAP inh: -3; TNAP act mid DEA: 1; AP complement: 8; Her2 expr inh: -16*; MMP13 inh: -5

What do the screens show for `Cc1c(O)nc(SC2CC(=O)N(c3ccccc3)C2=O)[nH]c1=O` (centres undefined)?
Ec RNAP inh: 4; SKBR3 24h inh: 91; TNAP act mid DEA: 1; AP complement: 5; Her2 expr inh: 96; MMP13 inh: -2

How did CCOc1ccc(NC(=O)C2CC(=O)N(CC)C(=Nc3ccc4c(c3)OCO4)S2)cc1 (centres undefined) do in these assays?
Ec RNAP inh: 1; TNAP act mid DEA: 0.8; AP complement: 1; Her2 expr inh: 50; MMP13 inh: 6

How did Cc1cc(-c2nnc3n2N=C(c2ccc(-c4ccccc4)cc2)CS3)n[nH]1 do in these assays?
Ec RNAP inh: 7; SKBR3 24h inh: 57; TNAP act mid DEA: 1; AP complement: 15; Her2 expr inh: -21*; MMP13 inh: -1

What do the screens show for `O=C(Nc1cccc(C(=O)N2CCOCC2)c1)NC1CCCCC1`?
Ec RNAP inh: 6; SKBR3 24h inh: 92; TNAP act mid DEA: 0.9; AP complement: 14; Her2 expr inh: -22*; MMP13 inh: 4

Results for CCC(=O)NCCC(c1ccco1)c1ccccc1OC (centres undefined) ?
Ec RNAP inh: 4; TNAP act mid DEA: 0.9; AP complement: 9; MMP13 inh: 1

How did O=C1CC(Sc2nnnn2C2CCCCC2)C(=O)N1c1ccccc1 (centres undefined) do in these assays?
Her2 expr inh: -3.2*; MMP13 inh: -1

Results for Clc1ccc(-n2nnnc2Sc2ncnc3sccc23)cc1 ?
Ec RNAP inh: 6; TNAP act mid DEA: 0.9; AP complement: -8; Her2 expr inh: -11*; MMP13 inh: -5

Results for CS(=O)(=O)n1nc(OC(=O)c2cccc3ccccc23)cc1N ?
Ec RNAP inh: 10; SKBR3 24h inh: 42*; TNAP act mid DEA: 1; AP complement: -3; Her2 expr inh: 60; MMP13 inh: 6

Results for CCN(CCNC(=O)c1cc(C)nn1-c1ccccc1)c1ccccc1 ?
Ec RNAP inh: -2; TNAP act mid DEA: 0.9; AP complement: 17; Her2 expr inh: 85; MMP13 inh: 4

Results for CCN(C(=O)COC(=O)c1cc(C)n(-c2ccc(F)cc2)c1C)C1CCS(=O)(=O)C1 (centres undefined) ?
Ec RNAP inh: 10; TNAP act mid DEA: 0.9; AP complement: 8; Her2 expr inh: -20*; MMP13 inh: -4

How did COC(=O)c1[nH]c2ccc(C)cc2c1NC(=O)CN1CCCCC1C (centres undefined) do in these assays?
Ec RNAP inh: 0; SKBR3 24h inh: 98; TNAP act mid DEA: 0.9; AP complement: 10; Her2 expr inh: 80; MMP13 inh: -31

Results for C=C(C)COc1ccc(-c2n[nH]c(C)c2Oc2ccccc2OC)c(O)c1 ?
Ec RNAP inh: 6; SKBR3 24h inh: 97; TNAP act mid DEA: 1; AP complement: -5; Her2 expr inh: -6.3*; MMP13 inh: 0

What do the screens show for `O=C(NCc1nc2ccccc2[nH]1)c1cccs1`?
Ec RNAP inh: -2; TNAP act mid DEA: 0.9; AP complement: 21; Her2 expr inh: 80; MMP13 inh: 3

Results for Cc1cc(N2CCC3(CC2)OCCO3)n2nc(C)c(-c3ccc(Cl)cc3)c2n1 ?
Ec RNAP inh: -8; TNAP act mid DEA: 1; AP complement: -4; Her2 expr inh: -19*; MMP13 inh: -3

Results for Cc1ccc(NC(=O)CS(=O)CC(=O)Nc2ccc3c(c2)OCO3)cc1Cl (centres undefined) ?
Ec RNAP inh: 2; SKBR3 24h inh: 68; TNAP act mid DEA: 0.8; AP complement: -9; Her2 expr inh: 81; MMP13 inh: 0

How did CCOC(=O)N1CCN(C(=O)CSCc2nc(-c3ccccc3C)oc2C)CC1 do in these assays?
Ec RNAP inh: 8; TNAP act mid DEA: 0.9; AP complement: -1; Her2 expr inh: -23*; MMP13 inh: 2

How did O=C(NCc1ccc2c(c1)OCO2)c1cccc(C(=O)NCc2ccc3c(c2)OCO3)c1 do in these assays?
Ec RNAP inh: 3; TNAP act mid DEA: 1; AP complement: 17; Her2 expr inh: 80; MMP13 inh: 21*

How did O=C(O)CCC(NS(=O)(=O)c1ccc(-c2ccccc2)cc1)C(=O)O (centres undefined) do in these assays?
Ec RNAP inh: 3; TNAP act mid DEA: 1; AP complement: 6; Her2 expr inh: 100; MMP13 inh: 50*

How did c1ccc(-n2ncc3c(N4CCN(c5ccccn5)CC4)nc(N4CCOCC4)nc32)cc1 do in these assays?
Ec RNAP inh: 6; SKBR3 24h inh: 90; TNAP act mid DEA: 1; AP complement: -6; Her2 expr inh: 68; MMP13 inh: 6

Results for COc1ccc(-c2nnc3n2N=C(c2ccccc2)CS3)cc1OC ?
Ec RNAP inh: 6; SKBR3 24h inh: 24*; TNAP act mid DEA: 0.8; AP complement: 0; Her2 expr inh: 16; MMP13 inh: 4

Results for COC(=O)c1cccc(NC(=O)Cn2cnc3c2c(=O)n(C)c(=O)n3C)c1 ?
Ec RNAP inh: 5; TNAP act mid DEA: 1; AP complement: -22; Her2 expr inh: 124; MMP13 inh: 15*

What do the screens show for `c1cc(-c2nnc3n2CCCCC3)ccn1`?
Ec RNAP inh: 5; TNAP act mid DEA: 0.9; AP complement: 16; Her2 expr inh: 141; MMP13 inh: -1

Results for COc1ccc(C2CC(=O)C(C=NCCO)=C(O)C2)cc1OC (centres undefined) ?
Ec RNAP inh: 2; SKBR3 24h inh: 85; TNAP act mid DEA: 1; AP complement: 7; Her2 expr inh: -28*; MMP13 inh: 3

What do the screens show for `Cc1[nH]c2ccccc2c1C(=O)COC(=O)C1CCC(=O)N1` (centres undefined)?
Ec RNAP inh: 7; TNAP act mid DEA: 1; AP complement: 23; Her2 expr inh: -21*; MMP13 inh: -7

Results for COc1ccc(CNC(=O)C(C)NC(=O)c2cc3ccccc3o2)cc1 (centres undefined) ?
Ec RNAP inh: 39*; SKBR3 24h inh: 101; TNAP act mid DEA: 0.5; AP complement: 16; Her2 expr inh: 67; MMP13 inh: 0
